Test results reported in ChEMBL document CHEMBL2440084, “Design and bio-evaluation of indole derivatives as potent Kv1.5 inhibitors” (Bioorg Med Chem, 2013).

Assays:
[1] = biological target: T1, Potassium voltage-gated channel subfamily A member 5 (Homo sapiens, UniProt P22460); assay: Inhibition of human Kv1.5 channel expressed in HEK293 cells at 10 uM by whole cell patch clamp technique; assay type: cell-based
[2] = biological target: T1, Potassium voltage-gated channel subfamily A member 5; assay: Inhibition of human Kv1.5 channel expressed in HEK293 cells by whole cell patch clamp technique; assay type: cell-based
Outline: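 HEK 293 cells stably expressing hKv1.5 were grown at 37 °C with 10% FBS and 0.2 mg/mL geneticin, trypsinized and used the same day. Whole-cell I_Kur was evoked by 500-ms steps to +60 mV from -80 mV at 0.1 Hz, at 25 °C. Compound was applied ≥5 min after current stabilized. IC50 came from cell-by-cell Hill fits, ≥3 cells per concentration, mean ± SD, n = 3.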

Homo sapiens = species on record: Homo sapiens; assay: Selectivity ratio of IC50 for human ERG channel to IC50 for human Kv1.5 channel
[3] = biological target: Voltage-gated inwardly rectifying potassium channel KCNH2 (Homo sapiens, UniProt Q12809); assay: Inhibition of human ERG channel expressed in CHO cells by whole cell patch clamp technique; assay type: cell-based
Voltage-gated inwardly rectifying potassium channel KCNH2, sequence (Q12809 whole entry): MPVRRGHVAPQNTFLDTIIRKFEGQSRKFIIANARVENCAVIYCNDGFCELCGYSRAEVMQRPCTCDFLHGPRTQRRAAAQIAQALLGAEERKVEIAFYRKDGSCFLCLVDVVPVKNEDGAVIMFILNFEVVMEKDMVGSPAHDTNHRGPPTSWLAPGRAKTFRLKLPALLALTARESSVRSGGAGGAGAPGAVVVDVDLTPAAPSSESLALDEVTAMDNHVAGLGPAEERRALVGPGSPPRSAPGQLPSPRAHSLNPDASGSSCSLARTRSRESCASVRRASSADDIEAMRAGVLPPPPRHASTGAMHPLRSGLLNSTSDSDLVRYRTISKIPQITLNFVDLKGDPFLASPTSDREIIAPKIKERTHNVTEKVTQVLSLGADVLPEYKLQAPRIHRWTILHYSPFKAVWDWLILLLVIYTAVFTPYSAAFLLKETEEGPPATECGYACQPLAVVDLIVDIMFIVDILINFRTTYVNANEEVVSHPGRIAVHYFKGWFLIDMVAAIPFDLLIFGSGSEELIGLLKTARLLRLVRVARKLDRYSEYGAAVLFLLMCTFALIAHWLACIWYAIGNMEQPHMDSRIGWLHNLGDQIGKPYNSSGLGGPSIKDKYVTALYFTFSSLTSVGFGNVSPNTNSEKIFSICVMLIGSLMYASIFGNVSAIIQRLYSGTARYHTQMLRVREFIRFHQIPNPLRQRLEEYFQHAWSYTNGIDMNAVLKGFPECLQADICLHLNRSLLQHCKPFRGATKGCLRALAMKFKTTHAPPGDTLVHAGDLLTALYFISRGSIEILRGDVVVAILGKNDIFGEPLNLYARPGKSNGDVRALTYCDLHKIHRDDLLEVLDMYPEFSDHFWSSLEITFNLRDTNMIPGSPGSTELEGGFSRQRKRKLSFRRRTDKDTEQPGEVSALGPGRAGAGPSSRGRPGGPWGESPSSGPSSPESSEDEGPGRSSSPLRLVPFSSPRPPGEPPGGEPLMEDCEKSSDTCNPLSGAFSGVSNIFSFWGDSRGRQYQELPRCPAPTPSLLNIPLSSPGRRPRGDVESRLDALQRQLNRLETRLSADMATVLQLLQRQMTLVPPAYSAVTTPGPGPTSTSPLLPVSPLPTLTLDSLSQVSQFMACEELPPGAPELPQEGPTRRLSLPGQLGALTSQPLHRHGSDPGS

[4] = Inhibition of sodium channel in guinea pig ventricular myocytes by whole cell patch clamp technique; assay type: cell-based; conditions: Cavia porcellus, Ventricular myocyte
Outline: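 Whole-cell I_Na was recorded in enzymatically isolated ventricular myocytes, using only quiescent, rod-shaped, striated cells, at 25 °C. Holding potential was -90 mV, with 30-ms pulses from -80 to +40 mV in 10-mV increments at 0.5 Hz. Compound was applied ≥5 min after current stabilized. IC50 came from cell-by-cell Hill fits, ≥3 cells per concentration, mean ± SD.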

HEK293 = assay: Selectivity ratio of IC50 for sodium channel in guinea pig ventricular myocytes to IC50 for human Kv1.5 channel expressed in HEK293 cells; assay type: cell-based
[5] = Effect on ventricular effective refractory period in right ventricle of Sprague-Dawley rat heart at 0.1 to 50 umol/L after 10 mins
Rattus norvegicus = species on record: Rattus norvegicus; assay: Prolongation of atrial effective refractory period in left atrium of Sprague-Dawley rat heart after 10 mins; assay type: functional, tissue-based; conditions: Cardiac atrium
Outline: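 Male SD rats (230 ± 30 g) were anesthetized with i.p. chloral hydrate. Left atrium and right ventricle were isolated into Krebs-Henseleit solution at pH 7.4, gassed with 95% O2/5% CO2. Compound was added cumulatively at 0.1, 1.0, 10 and 50 μmol/L, with 10 min equilibration each. ERP was recorded before and after compound. Values are mean ± SEM, n = 3, compared by Student's t test.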

T1 sequence (P22460 whole entry): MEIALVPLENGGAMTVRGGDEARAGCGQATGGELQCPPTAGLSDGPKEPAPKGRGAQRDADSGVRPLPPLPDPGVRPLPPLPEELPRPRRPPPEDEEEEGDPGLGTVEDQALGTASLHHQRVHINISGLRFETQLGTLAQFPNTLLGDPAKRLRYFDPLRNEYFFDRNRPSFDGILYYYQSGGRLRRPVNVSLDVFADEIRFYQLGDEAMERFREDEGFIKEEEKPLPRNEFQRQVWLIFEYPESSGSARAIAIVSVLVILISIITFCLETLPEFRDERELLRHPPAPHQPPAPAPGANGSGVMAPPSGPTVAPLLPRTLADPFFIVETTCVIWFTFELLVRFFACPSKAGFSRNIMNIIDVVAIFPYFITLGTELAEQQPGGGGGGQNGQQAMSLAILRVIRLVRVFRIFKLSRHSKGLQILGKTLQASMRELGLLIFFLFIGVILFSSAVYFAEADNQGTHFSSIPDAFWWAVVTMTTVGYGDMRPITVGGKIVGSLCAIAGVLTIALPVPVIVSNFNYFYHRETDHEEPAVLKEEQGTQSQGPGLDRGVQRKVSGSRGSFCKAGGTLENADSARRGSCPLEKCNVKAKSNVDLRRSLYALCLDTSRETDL

IC50 [2] | inhibition [2] | Structure (SMILES) | also measured
8.37 µM | Dose-dependent effect | CCCCOc1ccc(S(=O)(=O)NC(Cc2c[nH]c3ccccc23)C(=O)OC)cc1 (stereo not drawn) | inhibition [1]: 52%
2.14 µM | Dose-dependent effect | CCC(=O)Oc1ccc(NC(=O)Cn2cc(/C=N/NS(=O)(=O)c3ccc(C)cc3)c3ccccc32)cc1 | –
16.9 µM | Dose-dependent effect | COc1ccc(NC(=O)Cn2cc(/C=N/NS(=O)(=O)c3ccc(C)cc3)c3ccccc32)cc1 | –
24 µM | Dose-dependent effect | Cc1ccc(S(=O)(=O)N/N=C/c2cn(CC(=O)Nc3ccc(C)cc3C)c3ccccc23)cc1 | –
2.38 µM | Dose-dependent effect | COC(=O)C(Cc1c[nH]c2ccccc12)NS(=O)(=O)c1ccc(OC2CCCC2)cc1 (stereo not drawn) | –
0.74 µM | Dose-dependent effect | Cc1ccc(S(=O)(=O)N/N=C/c2cn(CC(=O)Nc3ccccc3Cl)c3ccccc23)cc1 | Ratio IC50 (Homo sapiens): 25.2; IC50 [3]: 18.7 µM
6.21 µM | Dose-dependent effect | CCCCOc1ccc(S(=O)(=O)NCCc2cn(CC(=O)Nc3ccc(OC)cc3)c3ccccc23)cc1 | –
2.18 µM | Dose-dependent effect | COc1ccc2c(c1)c(/C=N/NS(=O)(=O)c1ccc(C)cc1)cn2CC(=O)Nc1ccc(F)cc1F | –
1.77 µM | Dose-dependent effect | Cc1ccc(S(=O)(=O)N/N=C/c2cn(CC(=O)Nc3cc(C)ccc3C)c3ccccc23)cc1 | –
0.25 µM | Dose-dependent effect | Cc1ccc(S(=O)(=O)N/N=C/c2cn(CC(=O)Nc3ccc(F)cc3F)c3ccccc23)cc1 | IC50 [4]: 115 µM; Ratio IC50 (HEK293): 459; Activity [5]: Non-toxic; Ratio IC50 (Homo sapiens): 172; Activity (Rattus norvegicus): Dose-dependent effect; IC50 [3]: 43 µM
65.4 µM | Dose-dependent effect | CCCCOc1ccc(S(=O)(=O)NC(Cc2c[nH]c3ccccc23)C(=O)O)cc1 (stereo not drawn) | –
6.45 µM | Dose-dependent effect | COC(=O)C(Cc1c[nH]c2ccccc12)NS(=O)(=O)c1ccc(F)cc1 (stereo not drawn) | –
3.93 µM | Dose-dependent effect | COC(=O)C(Cc1c[nH]c2ccccc12)NS(=O)(=O)c1ccc(OC(C)C)cc1 (stereo not drawn) | –
11.2 µM | Dose-dependent effect | Cc1ccc(S(=O)(=O)N/N=C/c2cn(CC(=O)Nc3ccc(C)c(C)c3)c3ccccc23)cc1 | –
12.9 µM | Dose-dependent effect | Cc1ccc(S(=O)(=O)NCCc2cn(CC(=O)Nc3ccc(Cl)cc3)c3ccccc23)cc1 | –
3.56 µM | Dose-dependent effect | COC(=O)C(Cc1c[nH]c2ccccc12)NS(=O)(=O)c1ccc(OCC(C)C)cc1 (stereo not drawn) | –
110 µM | Dose-dependent effect | CCCCOc1ccc(S(=O)(=O)NC(Cc2ccccc2)C(=O)OC)cc1 (stereo not drawn) | –
5.45 µM | Dose-dependent effect | COC(=O)C(Cc1c[nH]c2ccccc12)NS(=O)(=O)c1ccc(OC)cc1 (stereo not drawn) | –
3.73 µM | Dose-dependent effect | COc1ccc2c(c1)c(/C=N/NS(=O)(=O)c1ccc(C)cc1)cn2CC(=O)Nc1ccccc1 | –
0.51 µM | Dose-dependent effect | COc1ccc2c(c1)c(/C=N/NS(=O)(=O)c1ccc(C)cc1)cn2CC(=O)Nc1ccc(Cl)cc1 | IC50 [4]: 52.6 µM; Ratio IC50 (HEK293): 103; Activity [5]: Non-toxic; Ratio IC50 (Homo sapiens): 820; Activity (Rattus norvegicus): Dose-dependent effect; IC50 [3]: 418 µM
1.72 µM | Dose-dependent effect | COc1ccc(NC(=O)Cn2cc(CCNS(=O)(=O)c3ccc(OC)cc3)c3ccccc32)cc1 | Ratio IC50 (Homo sapiens): 5.95; IC50 [3]: 10.2 µM
1.9 µM | Dose-dependent effect | Cc1ccc(S(=O)(=O)N/N=C/c2cn(CC(=O)Nc3ccc(Cl)cc3)c3ccccc23)cc1 | –
1.52 µM | Dose-dependent effect | Cc1ccc(S(=O)(=O)N/N=C/c2cn(CC(=O)Nc3ccc(OC(F)(F)F)cc3)c3ccccc23)cc1 | –
4.72 µM | Dose-dependent effect | COC(=O)C(Cc1c[nH]c2ccccc12)NS(=O)(=O)c1ccc(C)cc1 (stereo not drawn) | –
9.95 µM | Dose-dependent effect | CCCCOc1ccc(S(=O)(=O)NCCc2c[nH]c3ccccc23)cc1 | Ratio IC50 (Homo sapiens): 0.32; IC50 [3]: 3.18 µM
3.14 µM | Dose-dependent effect | COc1ccc(S(=O)(=O)NCCc2cn(CC(=O)Nc3ccc(Cl)cc3)c3ccccc23)cc1 | –
185 µM | Dose-dependent effect | CCCCOc1ccc(S(=O)(=O)NCCc2cn(CC(=O)Nc3ccc(Cl)cc3)c3ccccc23)cc1 | –
0.81 µM | Dose-dependent effect | Cc1ccc(S(=O)(=O)N/N=C/c2cn(CC(=O)Nc3ccccc3)c3ccccc23)cc1 | IC50 [4]: 78 µM; Ratio IC50 (HEK293): 96.3; Ratio IC50 (Homo sapiens): 53.9; IC50 [3]: 43.6 µM
2.25 µM | Dose-dependent effect | COC(=O)C(Cc1c[nH]c2ccccc12)NS(=O)(=O)c1ccc(Br)cc1 (stereo not drawn) | –
38.7 µM | Dose-dependent effect | COc1ccc(NC(=O)Cn2cc(CCNS(=O)(=O)c3ccc(C)cc3)c3ccccc32)cc1 | –
